The test system of assay [1] is Candida tropicalis. In words: Antifungal activity against Candida tropicalis isolate CT8 planktonic cells after 48 hrs by broth microdilution method. The assay is classed as functional. Particulars: isolate CT8, 48 h. The method in brief:
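CLSI broth microdilution in RPMI 1640; isolate plated on Sabouraud dextrose agar 24 h at 37°C. Drug stock in sterile saline diluted in RPMI, 16 to 0.0625 μg/ml tested. MIC read at 48 h as lowest concentration giving significant turbidity reduction versus control well.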

In assay [2] the test system is Candida tropicalis. In words: Antifungal activity against Candida tropicalis isolate CT8 biofilm assessed as viable fungal count per cm2 of silicone disk at 0.5 ug/ml after 48 hrs […]. The assay is classed as functional. The method in brief:
(§1)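 Biofilms grown on serum-preconditioned silicone disks in RPMI 1640 for 24 h, PBS-washed, then exposed 48 h at 35°C on a rocker to caspofungin doubling dilutions spanning 0.25–128 μg/ml. Disks washed and sonicated/vortexed in PBS to release cells. Suspensions diluted in Butterfield buffer and plated on Sabouraud dextrose agar. Viable counts from three disks averaged as CFU/cm2.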
Background: Formazan colour is commonly taken as a measure of viable cells.

Assay [3] has as its system Candida albicans. Kind of assay: Antifungal activity against Candida albicans isolate CA4 planktonic cells after 48 hrs by broth microdilution method. It is filed as functional. As to conditions: isolate CA4, 48 h. The method in brief: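 Isolates grown on Sabouraud dextrose agar 24 h at 37°C. MIC is the lowest concentration giving a significant turbidity reduction versus control at 48 h.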
(Broth dilution looks for growth in wells or tubes with falling amounts of substance.)

In assay [4] the test system is Candida tropicalis. Kind of assay: Antifungal activity against Candida tropicalis isolate CT8 biofilm assessed as viable fungal count per cm2 of silicone disk at 2 ug/ml after 48 hrs […]. The assay is classed as functional. The method in brief: as §1
In assay [5] the test system is Candida tropicalis. Kind of assay: Antifungal activity against Candida tropicalis isolate CT8 biofilm assessed as viable fungal count per cm2 of silicone disk at 128 ug/ml after 48 hrs […]. It is filed as functional. In outline:
as §1

The subject of assay [6] is Candida tropicalis. Kind of assay: Antifungal activity against Candida tropicalis isolate CT8 biofilm assessed as viable fungal count per cm2 of silicone disk at 0.25 ug/ml after 48 hrs […]. It is filed as functional. The method in brief:
as §1

Assay [7] deals with Candida albicans. Kind of assay: Antifungal activity against Candida albicans isolate CA4 biofilm assessed as viable fungal count per cm2 of silicone disk at 128 ug/ml after 48 hrs […]. It is filed as functional. In outline: as §1
Assay [8] has as its system Candida albicans. Kind of assay: Antifungal activity against Candida albicans isolate CA4 biofilm assessed as viable fungal count per cm2 of silicone disk at 2 ug/ml after 48 hrs […]. It is filed as functional. In outline:
as §1

Assay [9] deals with Candida albicans. In words: Antifungal activity against Candida albicans isolate CA4 biofilm assessed as assessed as appearance of increased number of small blastospore at 128 ug/ml after 48 hrs by scanning electron microscopy. It is filed as functional, organism-based. The method in brief:
(§2)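 Silicone disks preconditioned 24 h at 37°C in heat-inactivated human serum, seeded with 1 × 10^6 CFU/ml in MOPS-buffered RPMI 1640 (pH 7.0), 1.5 h attachment at 37°C with shaking, then grown 24 h. Washed biofilms exposed to 1.0, 16 or 128 μg/ml caspofungin in RPMI 1640, 48 h at 35°C on a rocker. Untreated controls in RPMI only. Fixed in 5% glutaraldehyde/cacodylate (pH 6.2), ethanol-dehydrated, HMDS air-dried, examined by SEM. Run in triplicate.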

In assay [10] the test system is Candida albicans. In words: Antifungal activity against Candida albicans isolate CA4 biofilm assessed as viable fungal count per cm2 of silicone disk at 0.5 ug/ml after 48 hrs […]. It is filed as functional. In outline: as §1
Assay [11] concerns Candida parapsilosis. In words: Antifungal activity against Candida parapsilosis isolate CP1 biofilm after 48 hrs by XTT assay. It is filed as functional. Particulars: Lodderomyces parapsilosis, isolate CP1, 48 h. The method in brief: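 Biofilms on serum-preconditioned silicone disks in MOPS-buffered RPMI 1640 (pH 7.0), grown 24 h, PBS-washed, then challenged 48 h at 35°C on a rocker with ten doubling caspofungin dilutions, 0.25–128 μg/ml. Metabolic activity read by XTT-menadione reduction, 2 h at 37°C, A490. SMIC taken as the concentration giving 50% reduction in metabolic activity versus drug-free control. Triplicate.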

Assay [12] deals with Candida parapsilosis. In words: Antifungal activity against Candida parapsilosis isolate CP1 biofilm assessed as viable fungal count per cm2 of silicone disk at 1 ug/ml after 48 hrs […]. It is filed as functional. In outline:
as §1

Assay [13] has as its system Candida albicans. In words: Antifungal activity against Candida albicans isolate CA4 biofilm assessed as assessed as decrease in preformed fungal biofilm formation at 128 ug/ml after 48 hrs by scanning electron microscopy. It is filed as functional, organism-based. In outline:
as §2

Assay [14] concerns Candida tropicalis. Kind of assay: Antifungal activity against Candida tropicalis isolate CT8 biofilm assessed as viable fungal count per cm2 of silicone disk at 4 ug/ml after 48 hrs […]. The assay is classed as functional. In outline:
as §1

Assay [15] relates to Candida tropicalis. Kind of assay: Antifungal activity against Candida tropicalis isolate CT8 biofilm after 48 hrs by XTT assay. The assay is classed as functional. As to conditions: isolate CT8, 48 h. In outline:
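Biofilms of clinical bloodstream isolates grown 24 h in RPMI 1640 (MOPS, pH 7.0) on human-serum-preconditioned silicone disks, after 1.5 h attachment at 37°C from 1 × 10^6 CFU/ml. Washed disks exposed 48 h at 35°C on rocker to 10 doubling dilutions, 0.25–128 μg/ml. XTT-menadione reduction 2 h at 37°C, A490; concentration giving 50% reduction of metabolic activity vs drug-free control; triplicate.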

The subject of assay [16] is Candida albicans. In words: Antifungal activity against Candida albicans isolate CA4 biofilm assessed as viable fungal count per cm2 of silicone disk at 8 ug/ml after 48 hrs […]. The assay is classed as functional. In outline:
as §1

Assay [17] concerns Candida parapsilosis. In words: Antifungal activity against Candida parapsilosis isolate CP1 biofilm assessed as viable fungal count per cm2 of silicone disk at 8 ug/ml after 48 hrs […]. The assay is classed as functional. The method in brief:
as §1

For assay [18], the system named is Candida parapsilosis. In words: Antifungal activity against Candida parapsilosis isolate CP1 biofilm assessed as viable fungal count per cm2 of silicone disk at 128 ug/ml after 48 hrs […]. It is filed as functional. The method in brief:
as §1

Assay [19] has as its system Candida parapsilosis. In words: Ratio of SMIC for Candida parapsilosis isolate CP1 biofilm to MIC for Candida parapsilosis isolate CP1 planktonic cells. It is filed as functional.
For assay [20], the system named is Candida tropicalis. In words: Antifungal activity against Candida tropicalis isolate CT8 biofilm assessed as viable fungal count per cm2 of silicone disk at 32 ug/ml after 48 hrs […]. It is filed as functional. In outline:
as §1

Assay [21] has as its system Candida tropicalis. Kind of assay: Antifungal activity against Candida tropicalis isolate CT8 biofilm assessed as viable fungal count per cm2 of silicone disk at 8 ug/ml after 48 hrs […]. The assay is classed as functional. The method in brief: as §1
For assay [22], the system named is Candida albicans. Kind of assay: Antifungal activity against Candida albicans isolate CA4 biofilm assessed as viable fungal count per cm2 of silicone disk at 16 ug/ml after 48 hrs […]. The assay is classed as functional. In outline: as §1
Assay [23] concerns Candida parapsilosis. In words: Antifungal activity against Candida parapsilosis isolate CP1 biofilm assessed as viable fungal count per cm2 of silicone disk at 16 ug/ml after 48 hrs […]. It is filed as functional. In outline: as §1
For assay [24], the system named is Candida parapsilosis. Kind of assay: Antifungal activity against Candida parapsilosis isolate CP1 biofilm assessed as viable fungal count per cm2 of silicone disk at 0.25 ug/ml after 48 hrs […]. It is filed as functional. The method in brief: as §1

Values after ≈ are worked out from the molar mass of the structure shown. Active and inactive are the calls of the source. The rule behind the calls is not given here.

We go through one compound from ChEMBL document CHEMBL1649578, “Biofilm formation and effect of caspofungin on biofilm structure of Candida species bloodstream isolates” (2009).

`CC[C@H](C)C[C@H](C)CCCCCCCCC(=O)N[C@H]1C[C@@H](O)[C@@H](NCCN)NC(=O)[C@@H]2[C@@H](O)CCN2C(=O)[C@H]([C@H](O)CCN)NC(=O)[C@H]([C@H](O)[C@@H](O)c2ccc(O)cc2)NC(=O)[C@@H]2C[C@@H](O)CN2C(=O)[C@H]([C@@H](C)O)NC1=O` [CASPOFUNGIN]: the MIC against Candida tropicalis [1] amounted to 0.0625 µg/mL (≈ 0.0572 µM); in the assay with Candida albicans [3] it was 0.0625 µg/mL (≈ 0.0572 µM); in the assay on Candida parapsilosis [11], 4 µg/mL (≈ 3.66 µM); against Candida tropicalis [15], 0.25 µg/mL (≈ 0.229 µM). The log10cfu in the assay with Candida tropicalis [2] came out at 6.2; in the assay with Candida tropicalis [4], 5.9; in the assay on Candida tropicalis [5], 3.3; in the assay on Candida tropicalis [6], 6.4; in the assay on Candida albicans [7], 3.5; with Candida albicans [8], 4.7. The log10cfu came out at 3.4 in the assay on Candida albicans [10]; 0 with Candida parapsilosis [12]; 5.7 with Candida tropicalis [14]; 5.6 in the assay on Candida albicans [16]; 5.2 with Candida parapsilosis [17]; 2.7 in the assay with Candida parapsilosis [18]. The log10cfu in the assay on Candida tropicalis [20] is reported as 5.4; in the assay with Candida tropicalis [21] it was 5.7; in the assay with Candida albicans [22], 6.2; in the assay with Candida parapsilosis [23], 4.5; in the assay on Candida parapsilosis [24], 0. Besides, the outcome in the assay with Candida albicans [9] and with Candida albicans [13] was Active. Further, in the assay with Candida parapsilosis [19], the Ratio was found to be 2.
